# Experimental data: ChEMBL document CHEMBL3044622, “Effectiveness and mode of action of phosphonate inhibitors of plant glutamine synthetase” (Pest Manag Sci, 2010)
# pIC50, pKi: −log10 of the molar value.
# Columns and labels:
# [1] = biological target: T1, Glutamine synthetase, chloroplastic (Zea mays, UniProt P25462); test: Inhibition of Zea mays cv. Jeff (maize) leaf glutamine synthetase using L-glutamate as substrate assessed as inorganic phosphate production after 20 min by malachite green assay relative to control
# T1 sequence (P25462 whole entry): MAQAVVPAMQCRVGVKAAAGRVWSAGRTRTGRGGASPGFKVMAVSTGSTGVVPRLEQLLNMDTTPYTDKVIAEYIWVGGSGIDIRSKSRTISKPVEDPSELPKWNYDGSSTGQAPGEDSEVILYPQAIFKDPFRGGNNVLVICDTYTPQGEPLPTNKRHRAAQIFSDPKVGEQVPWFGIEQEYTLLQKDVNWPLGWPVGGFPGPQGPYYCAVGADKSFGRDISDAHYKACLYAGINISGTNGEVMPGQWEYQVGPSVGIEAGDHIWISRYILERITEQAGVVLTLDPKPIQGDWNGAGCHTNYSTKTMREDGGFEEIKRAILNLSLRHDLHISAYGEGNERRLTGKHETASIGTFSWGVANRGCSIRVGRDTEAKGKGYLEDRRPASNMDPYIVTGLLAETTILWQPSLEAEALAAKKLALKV
# In short: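 GS purified from three-leaf-stage maize seedling leaves by ammonium sulfate, DEAE-Sephacel, Reactive Blue flow-through and Mono-Q steps. Inhibitor adjusted to pH 7.4 with KOH, 0.001–5 mM; IC50 by probit method.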
# [2] = biological target: T2, Glutamine synthetase, chloroplastic (Zea mays) (UniProt P25462); test: Inhibition of Zea mays cv. Jeff (maize) leaf glutamine synthetase using L-glutamate as substrate assessed as inorganic phosphate production at 1 mM after 20 min by malachite green assay relative to control
# T2 sequence (whole entry): T1 sequence (P25462 whole entry)
# [3] = biological target: T1, Glutamine synthetase, chloroplastic; test: Un-competitive inhibition of Zea mays cv. Jeff (maize) leaf glutamine synthetase using ATP as substrate Lineweaver-Burk plot analysis
# In short: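 With purified maize leaf GS in the biosynthetic assay (Pi by malachite green, 35 °C), ATP was varied at seven levels from 0.2 to 1 mM with L-glutamate fixed at 50 mM. Four inhibitor levels, 0.5- to 3-fold the I50, each at least in triplicate. Lineweaver–Burk plots were used, and Ki came from Dixon replots. Values are means ± SEM.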
# [4] = biological target: T1, Glutamine synthetase, chloroplastic; test: Non-competitive inhibition of Zea mays cv. Jeff( maize) leaf glutamine synthetase using L-glutamate as substrate Lineweaver-Burk plot analysis
SMILES,pIC50 [1],inhibition [2] [%],pKi [3],pKi [4]
"O=P(O)(O)C(Nc1c(Cl)cccc1Cl)P(=O)(O)O [2,6-DICHLOROPHENYLAMINOMETHYLENEBISPHOSPHONIC ACID]",4.82,81.1,,
"O=P(O)(O)C(Nc1cccc(Cl)c1Cl)P(=O)(O)O [2,3-DICHLOROPHENYLAMINOMETHYLENEBISPHOSPHONIC ACID]",4.89,84.9,,
"O=P(O)(O)C(O)c1ccc(Cl)cc1Cl (centres undefined) [(2,4-DICHLOROPHENYL)(HYDROXY)METHYLPHOSPHONIC ACID]",2.32,31.9,,
O=P(O)(O)C(Nc1ccc(Cl)cc1)P(=O)(O)O [(4-CHLOROPHENYLAMINO)METHYLENEDIPHOSPHONIC ACID],4.68,79.1,,
"NC(c1cccc(Cl)c1Cl)P(=O)(O)O (centres undefined) [AMINO(2,3-DICHLOROPHENYL)METHYLPHOSPHONIC ACID]",2.98,47.7,,
NC(c1ccccc1Cl)P(=O)(O)O (centres undefined) [AMINO(2-CHLOROPHENYL)METHYLPHOSPHONIC ACID],2.24,36.3,,
O=P(O)(O)C(O)c1ccc(Cl)c(Cl)c1 (centres undefined),,14.6,,
"O=P(O)(O)C(Nc1cc(Cl)cc(Cl)c1)P(=O)(O)O [(3,5-DICHLOROPHENYLAMINO)METHYLENEDIPHOSPHONIC ACID]",5.12,86.3,5.19,5.14
"O=P(O)(O)C(O)c1cccc(Cl)c1Cl (centres undefined) [(2,3-DICHLOROPHENYL)(HYDROXY)METHYLPHOSPHONIC ACID]",2.94,47.2,,
NC(c1ccccc1)P(=O)(O)O (centres undefined),,13.6,,
COc1cccc(C(N)P(=O)(O)O)c1OC (centres undefined),,-1.2,,
"O=P(O)(O)C(Nc1cc(Cl)ccc1Cl)P(=O)(O)O [2,5-DICHLOROPHENYLAMINOMETHYLENEBISPHOSPHONIC ACID]",4.41,79.1,,
NC(c1cccc(F)c1)P(=O)(O)O (centres undefined),,7.9,,
O=P(O)(O)C(O)c1cccc(Cl)c1 (centres undefined),,12.3,,
"Cc1cc(C)cc(NC(P(=O)(O)O)P(=O)(O)O)c1 [3,5-DIMETHYLPHENYLAMINOMETHYLENEBISPHOSPHONIC ACID]",4.25,67.5,4.26,4.28
O=P(O)(O)C(O)c1ccccc1Cl (centres undefined) [(2-CHLOROPHENYL)(HYDROXY)METHYLPHOSPHONIC ACID],2.18,27,,
"O=P(O)(O)C(Nc1ccc(Cl)cc1Cl)P(=O)(O)O [2,4-DICHLOROPHENYLAMINOMETHYLENEBISPHOSPHONIC ACID]",4.67,79.7,,
NC(c1ccccc1Br)P(=O)(O)O (centres undefined) [AMINO(2-BROMOPHENYL)METHYLPHOSPHONIC ACID],2.39,42.5,,
"O=P(O)(O)C(Nc1ccc(Cl)c(Cl)c1)P(=O)(O)O [3,4-DICHLOROPHENYLAMINOMETHYLENEBISPHOSPHONIC ACID]",4.50,73.8,,
NC(c1cccc(Cl)c1)P(=O)(O)O (centres undefined),,8.1,,
O=P(O)(O)C(O)c1ccc(Cl)cc1 (centres undefined),,8.3,,
O=P(O)(O)C(O)c1c(Cl)cccc1Cl (centres undefined),,10.7,,
"NC(c1ccc(Cl)cc1Cl)P(=O)(O)O (centres undefined) [AMINO(2,4-DICHLOROPHENYL)METHYLPHOSPHONIC ACID]",2.58,40.7,,
NC(c1ccccc1F)P(=O)(O)O (centres undefined) [AMINO(2-FLUOROPHENYL)METHYLPHOSPHONIC ACID],2.00,26.7,,
